# Measured values reported in paper PMC3536955 (Osteoporosis International, 2012).
# How the values were obtained:
# Assay type in all cases: in vivo, postmenopausal Japanese women
# [1] = system: urinary cross-linked C-telopeptide of type I collagen (CTX); experiment: Bone resorption marker urinary CTX; settings: n = 10
# Procedure, shortened: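 Urine was collected at baseline (0800 h), at 120, 240, 360 and 720 min after a single s.c. injection, and on mornings of days 2, 4, 6, 8, 11, 13 and 15. Subjects were postmenopausal women aged 60–79 y in a randomised, double-blind, placebo-controlled design. CTX was measured by ELISA (inter-assay CV 2.4–9.0 %), with each participant's samples in one batch. Median and distribution were summarised.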
# [2] = system: Serum cross-linked N-telopeptide of type I collagen (NTX); experiment: Bone resorption marker serum NTX; settings: n = 10
# Procedure, shortened: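 Serum NTX was measured by ELISA (inter-assay CV 6.9–11.1 %), with all of a participant's samples run together. The trial was a placebo-controlled, double-blind, single-centre study in postmenopausal women aged 60–79 y, each given one s.c. injection after 0800 h baseline sampling. Blood was taken at 15–720 min and on mornings of days 2–15. Baseline median and follow-up distribution were tabulated.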
# P1NP = experiment: Bone formation marker serum P1NP; settings: n = 10
# Procedure, shortened: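 Randomised, double-blind, placebo-controlled trial in women aged 60–79 y. A single s.c. dose was given at 0800 h after baseline sampling. Serum was drawn 15–720 min post-dose and on mornings of days 2, 4, 6, 8, 11, 13 and 15. P1NP was measured by radioimmunoassay (inter-assay CV 2.7–5.0 %), with each subject's samples in one batch. Median baseline and follow-up distribution were reported.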
# intact PTH = experiment: Serum intact PTH; settings: n = 10
# Procedure, shortened: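 Intact PTH in serum was measured by electrochemiluminescence immunoassay. Postmenopausal women aged 60–79 y were randomised double-blind to placebo or a single s.c. dose, given at 0800 h straight after baseline sampling. Blood was drawn at 15, 30, 45, 60, 90, 120, 180, 240, 360 and 720 min, then mornings of days 2, 4, 6, 8, 11, 13 and 15. Baseline median and follow-up distribution were reported.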
# [3] = system: 1,25-Dihydroxy vitamin D (1,25(OH)2D); experiment: Serum 1,25; settings: 2 to 24 h; 28.2 μg single s.c.; n = 10
# Procedure, shortened: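 Serum 1,25(OH)2D was measured by radio receptor assay (inter-assay CV 11.3–13.2 %), with each participant's samples in a single batch. Women aged 60–79 y received one s.c. injection or placebo at 0800 h after baseline blood, in a double-blind randomised design. Sampling ran from 15–720 min and on mornings of days 2, 4, 6, 8, 11, 13 and 15. Median baseline and follow-up distribution were tabulated.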
# [4] = 4 to 15 days, 28.2 μg single s.c.
# [5] = 4 to 15 days, 56.5 μg single s.c.
compound,measurement,setting,value
CC[C@H](C)[C@H](NC(=O)[C@H](CCC(=O)O)NC(=O)[C@H](CO)NC(=O)[C@@H](NC(=O)[C@@H](N)CO)C(C)C)C(=O)N[C@@H](CCC(N)=O)C(=O)N[C@@H](CC(C)C)C(=O)N[C@@H](CCSC)C(=O)N[C@@H](Cc1cnc[nH]1)C(=O)N[C@@H](CC(N)=O)C(=O)N[C@@H](CC(C)C)C(=O)NCC(=O)N[C@@H](CCCCN)C(=O)N[C@@H](Cc1cnc[nH]1)C(=O)N[C@@H](CC(C)C)C(=O)N[C@@H](CC(N)=O)C(=O)N[C@@H](CO)C(=O)N[C@@H](CCSC)C(=O)N[C@@H](CCC(=O)O)C(=O)N[C@@H](CCCN=C(N)N)C(=O)N[C@H](C(=O)N[C@@H](CCC(=O)O)C(=O)N[C@@H](Cc1c[nH]c2ccccc12)C(=O)N[C@@H](CC(C)C)C(=O)N[C@@H](CCCN=C(N)N)C(=O)N[C@@H](CCCCN)C(=O)N[C@@H](CCCCN)C(=O)N[C@@H](CC(C)C)C(=O)N[C@@H](CCC(N)=O)C(=O)N[C@@H](CC(=O)O)C(=O)N[C@H](C(=O)N[C@@H](Cc1cnc[nH]1)C(=O)N[C@@H](CC(N)=O)C(=O)N[C@@H](Cc1ccccc1)C(=O)O)C(C)C)C(C)C [teriparatide],"Urinary CTX, Max","[1]; 2 to 24 h, 28.2 μg single s.c.",958.0 µg/mmol
same,"Urinary CTX, Median","[1]; 2 to 24 h, 28.2 μg single s.c.",402.5 µg/mmol
same,"Urinary CTX, Min","[1]; 2 to 24 h, 28.2 μg single s.c.",192.0 µg/mmol
same,"Urinary CTX, Max","[1]; 2 to 24 h, 56.5 μg single s.c.",1190.0 µg/mmol
same,"Urinary CTX, Median","[1]; 2 to 24 h, 56.5 μg single s.c.",508.5 µg/mmol
same,"Urinary CTX, Min","[1]; 2 to 24 h, 56.5 μg single s.c.",238.0 µg/mmol
same,"Urinary CTX, Max",[1]; [4],655.0 µg/mmol
same,"Urinary CTX, Median",[1]; [4],351.0 µg/mmol
same,"Urinary CTX, Min",[1]; [4],106.0 µg/mmol
same,"Urinary CTX, Max",[1]; [5],972.0 µg/mmol
same,"Urinary CTX, Median",[1]; [5],351.0 µg/mmol
same,"Urinary CTX, Min",[1]; [5],142.0 µg/mmol
same,"Serum NTX, Max","[2]; 2 to 24 h, 28.2 μg single s.c.",21.7 nM BCE/L
same,"Serum NTX, Median","[2]; 2 to 24 h, 28.2 μg single s.c.",14.2 nM BCE/L
same,"Serum NTX, Min","[2]; 2 to 24 h, 28.2 μg single s.c.",9.2 nM BCE/L
same,"Serum NTX, Max","[2]; 2 to 24 h, 56.5 μg single s.c.",27.7 nM BCE/L
same,"Serum NTX, Median","[2]; 2 to 24 h, 56.5 μg single s.c.",13.8 nM BCE/L
same,"Serum NTX, Min","[2]; 2 to 24 h, 56.5 μg single s.c.",7.2 nM BCE/L
same,"Serum NTX, Max",[2]; [4],20.4 nM BCE/L
same,"Serum NTX, Median",[2]; [4],13.2 nM BCE/L
same,"Serum NTX, Min",[2]; [4],7.2 nM BCE/L
same,"Serum NTX, Max",[2]; [5],20.6 nM BCE/L
same,"Serum NTX, Median",[2]; [5],10.7 nM BCE/L
same,"Serum NTX, Min",[2]; [5],7.5 nM BCE/L
same,"Serum P1NP, Max","P1NP; 2 to 24 h, 28.2 μg single s.c.",77.4 ng/mL
same,"Serum P1NP, Median","P1NP; 2 to 24 h, 28.2 μg single s.c.",47.4 ng/mL
same,"Serum P1NP, Min","P1NP; 2 to 24 h, 28.2 μg single s.c.",28.0 ng/mL
same,"Serum P1NP, Max","P1NP; 2 to 24 h, 56.5 μg single s.c.",101.0 ng/mL
same,"Serum P1NP, Median","P1NP; 2 to 24 h, 56.5 μg single s.c.",49.1 ng/mL
same,"Serum P1NP, Min","P1NP; 2 to 24 h, 56.5 μg single s.c.",13.0 ng/mL
same,"Serum P1NP, Max",P1NP; [4],80.2 ng/mL
same,"Serum P1NP, Median",P1NP; [4],53.5 ng/mL
same,"Serum P1NP, Min",P1NP; [4],30.7 ng/mL
same,"Serum P1NP, Max",P1NP; [5],118.0 ng/mL
same,"Serum P1NP, Median",P1NP; [5],56.9 ng/mL
same,"Serum P1NP, Min",P1NP; [5],18.3 ng/mL
same,"Intact-PTH, Max","intact PTH; 2 to 24 h, 28.2 μg single s.c.",66.0 pg/mL
same,"Intact-PTH, Median","intact PTH; 2 to 24 h, 28.2 μg single s.c.",34.5 pg/mL
same,"Intact-PTH, Min","intact PTH; 2 to 24 h, 28.2 μg single s.c.",17.0 pg/mL
same,"Intact-PTH, Max","intact PTH; 2 to 24 h, 56.5 μg single s.c.",65.0 pg/mL
same,"Intact-PTH, Median","intact PTH; 2 to 24 h, 56.5 μg single s.c.",35.0 pg/mL
same,"Intact-PTH, Min","intact PTH; 2 to 24 h, 56.5 μg single s.c.",18.0 pg/mL
same,"Intact-PTH, Max",intact PTH; [4],64.0 pg/mL
same,"Intact-PTH, Median",intact PTH; [4],45.5 pg/mL
same,"Intact-PTH, Min",intact PTH; [4],25.0 pg/mL
same,"Intact-PTH, Max",intact PTH; [5],109.0 pg/mL
same,"Intact-PTH, Median",intact PTH; [5],49.0 pg/mL
same,"Intact-PTH, Min",intact PTH; [5],26.0 pg/mL
same,"1,25(OH)2D, Max",[3],118.0 pg/mL
same,"1,25(OH)2D, Median",[3],67.5 pg/mL
